Assay results taken from PubChem BioAssay AID493149 (Broad Institute, 2011).
“And” between values parts separate entries of the source, which are not always exact repeats. Equal entries are not always repeated. Results filed as inconclusive are left out. The source made the active and inactive calls.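 The calls were made as follows: active = every repeat run gives a falling-signal curve whose half-maximal concentration stays within the set limit; inconclusive = runs disagree, flat moderate inhibition, or unreliable fit; inactive = flat weak response, opposite effect, or too weak.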

System: C. albicans CaCi-8 + fluconazole, Alamar Blue growth, 48 h
Experiment: Candida CaCi-8 growth reduction under fluconazole – CaCi-8 strain, Alamar Blue, dry powder, set 9, dose response (AID 493149)
Settings: not given
How it was run: (§1)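 Material: Fluconazole-resistant C. albicans strain CaCi-8 | Timing: 48 h compound growth at 37 °C, 2 h RT dye | Medium: Defined RPMI/MOPS medium, glucose, uridine | Signal: Alamar Blue fluorescence, 1:200 final, Ex 544 nm, Em 590 nm | Also added: Fluconazole at 8 µg/mL final, sub-toxic level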

Row | SMILES | AC50
1 | COC(=O)Cn1nc(-c2cccc(C)c2)c2ccccc21 | 1.34 µM
2 | COC(=O)Cn1nc(-c2ccccc2)c2cc(F)ccc21 | 6.98 µM
3 | COC(=O)Cn1nc(-c2ccccc2)c2ccccc21 | 2.18 µM
4 | COC(=O)Cn1nc(-c2ccccc2)c2ccc(OC)cc21 | 12.7 µM
5 | COC(=O)Cn1nc(-c2cccc(OC)c2)c2ccccc21 | 1.2 µM
6 | COC(=O)Cn1nc(-c2cccc(F)c2)c2ccccc21 | 2.14 µM
7 | COC(=O)Cn1nc(-c2ccccc2)c2cc(OC)ccc21 | 18.6 µM
8 | COC(=O)Cn1nc(-c2ccccc2)c2ccc(Cl)cc21 | 8.57 µM
9 | COC(=O)Cn1nc(-c2ccccc2C)c2ccccc21 | 6.96 µM
10 | COC(=O)Cn1c2ccccc2c2nc3n(c(=O)c21)CCS3 | 8.51 µM
11 | COC(=O)Cn1nc(-c2ccccc2)c2ccc(F)cc21 | 8.34 µM
12 | COC(=O)Cn1nc(-c2ccccc2)c2ccc(C)cc21 | 7.29 µM
13 | COC(=O)Cn1nc(-c2ccc(OC)cc2)c2ccccc21 | 8.3 µM
14 | COC(=O)Cn1nc(-c2ccc(F)cc2)c2ccccc21 | 8.21 µM
15 | COC(=O)Cn1nc(-c2ccccc2OC)c2ccccc21 | 10.2 µM
16 | COC(=O)[C@@H](C)n1nc(-c2ccccc2)c2ccccc21 (racemic) | 15.9 µM
17 | COC(=O)Cn1nc(-c2ccccc2)c2cc(C)ccc21 | 5.33 µM
18 | O=C(Cn1c2ccccc2c2nc3n(c(=O)c21)CCS3)N1CCCC1 | 1.65 µM and 3.48 µM

System: not listed separately
Experiment: as above
Settings: C. albicans CaCi-8 + fluconazole, Alamar Blue growth, 48 h; at 19.5 µM (top of the series)
How it was run: as §1

Row | SMILES | activity change, negative = inhibition
19 | COC(=O)Cn1nc(-c2cncnc2)c2ccccc21 | -4.22% (inactive)

Same assay, conditions: C. albicans CaCi-8 + fluconazole, Alamar Blue growth, 48 h; at 26 µM (top of the series)

Row | SMILES | activity change, negative = inhibition
20 | N#CCn1nc(-c2ccccc2)c2ccccc21 | -24.1% (inactive)
21 | O=C(Cn1nc(-c2ccccc2)c2ccccc21)Oc1ccccc1 | -1.98% (inactive)
22 | COC(=O)Cn1nc(-c2ccccc2)c2ccc(C#N)cc21 | -13.5% (inactive)
23 | CC(C)(C)OC(=O)Cn1nc(-c2ccccc2)c2ccccc21 | 14.2% (inactive)
24 | COC(=O)Cn1nc(-c2ccc(C(F)(F)F)cc2)c2ccccc21 | -7.01% (inactive)
25 | c1ccc(-c2nn(Cc3nn[nH]n3)c3ccccc23)cc1 | -10.1% (inactive)
26 | CC(C)OC(=O)Cn1nc(-c2ccccc2)c2ccccc21 | 6.95% (inactive)
27 | CCOC(=O)Cn1nc(-c2ccccc2)c2ccccc21 | -1.88% (inactive)
28 | COC(=O)CCn1nc(-c2ccccc2)c2ccccc21 | -11.6% (inactive)
29 | c1ccc(-c2nn(Cc3ncco3)c3ccccc23)cc1 | 4.54% (inactive)
